Laboratory results: ChEMBL document CHEMBL2086324, “Synthesis and antimalarial activity of new haemanthamine-type derivatives” (Bioorg Med Chem, 2012)
pIC50: −log10 of the molar value.

System: Plasmodium falciparum
Assay: Antiplasmodial activity against chloroquine-sensitive Plasmodium falciparum F-32 Tanzania assessed as inhibition of parasitemia after 3 days
Assay type: functional, organism-based
Conditions: 72 h
Procedure, shortened: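 P. falciparum grown in glucose-enriched RPMI 1640 with 10% human serum, 37 °C. After 24 h the medium was replaced with fresh medium containing compound in DMSO at 0.1, 1 and 10 µg/mL, and incubation continued 48 h. Parasitemia was counted by blood smear per well on day 3 against control. IC50 was read graphically from concentration vs percent inhibition. Chloroquine 0.04 µM served as positive control.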

Row | pIC50 | SMILES
1 | 4.03 | C1=C[C@@]23c4cc5c(cc4CN4C[C@H]2O[C@@H]1C[C@H]43)OCO5 [APOHAEMANTHAMINE]
2 | 4.36 | CO[C@@H]1C=C[C@@]23c4cc5c(cc4CN(C[C@H]2OC(=O)c2ccc(Br)cc2)[C@H]3C1)OCO5
3 | 5.15 | CC(C)C(=O)O[C@@H]1C=C[C@@]23c4cc5c(cc4CN(C[C@H]2OC(=O)C(C)C)[C@H]3C1)OCO5
4 | 5.15 | CO[C@@H]1C=C[C@@]23c4cc5c(cc4C(OC(=O)c4cccnc4)N(C[C@H]2O)[C@H]3C1)OCO5 (stereo partly specified)
5 | 4.12 | CO[C@@H]1C=C[C@@]23c4cc5c(cc4CN(C[C@H]2OC(C)=O)[C@H]3C1)OCO5
6 | < 4.00 | CC(=O)O[C@@H]1C=C[C@@]23c4cc5c(cc4CN(C[C@H]2OC(C)=O)[C@H]3C1)OCO5
7 | 5.54 | CO[C@@H]1C=C[C@@]23c4cc5c(cc4C(OC(=O)c4ccc(Br)cc4)N(C[C@H]2OC(=O)c2ccc(Br)cc2)[C@H]3C1)OCO5 (stereo partly specified)
8 | 5.52 | O=C(O[C@@H]1C=C[C@@]23c4cc5c(cc4CN(C[C@H]2OC(=O)c2ccc(Br)cc2)[C@H]3C1)OCO5)c1ccc(Br)cc1
9 | 4.29 | CO[C@@H]1C=C[C@@]23c4cc5c(cc4CN(C[C@H]2OC(=O)c2cccnc2)[C@H]3C1)OCO5
10 | 4.88 | O[C@@H]1C=C[C@@]23c4cc5c(cc4CN(C[C@H]2O)[C@H]3C1)OCO5
11 | < 4.00 | C=Cc1ccc(C(=O)O[C@@H]2CN3Cc4cc5c(cc4[C@]24C=C[C@@H](OC)C[C@H]34)OCO5)cc1
12 | 4.25 | CO[C@@H]1C=C[C@@]23c4cc5c(cc4CN(C[C@H]2OC(=O)C(C)C)[C@H]3C1)OCO5
13 | 6.10 | O=C(O[C@@H]1C=C[C@@]23c4cc5c(cc4CN(C[C@H]2OC(=O)c2cccnc2)[C@H]3C1)OCO5)c1cccnc1
14 | 5.29 | COC(C(=O)O[C@@H]1C=C[C@@]23c4cc5c(cc4CN(C[C@H]2OC(=O)C(OC)c2ccccc2)[C@H]3C1)OCO5)c1ccccc1 (stereo partly specified)
15 | 4.28 | CO[C@@H]1C=C[C@@]23c4cc5c(cc4C(OC(C)=O)N(C[C@H]2OC(C)=O)[C@H]3C1)OCO5 (stereo partly specified)
16 | 4.13 | CO[C@@H]1C=C[C@]23C(=O)CN(Cc4cc5c(cc42)OCO5)[C@H]3C1
17 | 4.28 | CO[C@@H]1C=C[C@@]23c4cc5c(cc4C(OC(=O)C(C)C)N(C[C@H]2OC(=O)C(C)C)[C@H]3C1)OCO5 (stereo partly specified)
18 | 4.02 | CO[C@@H]1C=C[C@]23/C(=N/O)CN(Cc4cc5c(cc42)OCO5)[C@H]3C1
19 | 5.08 | C=CC(=O)O[C@@H]1CN2Cc3cc4c(cc3[C@]13C=C[C@@H](OC)C[C@H]23)OCO4

More lines, now with the values behind:

Row | SMILES | pIC50
20 | CCN(C=O)Cc1cc2c(cc1-c1ccc(O)cc1)OCO2 | < 4.00
21 | Oc1cc2c(cc1O)[C@@]13C=C[C@@H](O)C[C@@H]1N(C2)C[C@H]3O | 4.87
22 | COc1cc2c(cc1O)CN1CC[C@@]23C=CC(O)C[C@H]13 (stereo partly specified) | 4.04
23 | Oc1cc2c(cc1O)[C@@]13C=C[C@@H](O)C[C@@H]1N(C[C@H]3O)C2O (stereo partly specified) | 4.14
24 | COC1c2cc3c(cc2[C@@]24C=C[C@@H](OC)C[C@@H]2N1C[C@H]4O)OCO3 (stereo partly specified) | 4.12
25 | OC1c2cc3c(cc2[C@@]24C=C[C@H]5C[C@@H]2N1C[C@H]4O5)OCO3 (stereo partly specified) | 4.07
26 | CO[C@@H]1C=C[C@@]23c4cc5c(cc4CN(C[C@@H]2O)[C@H]3C1)OCO5 [(+)-HAEMANTHAMINE] | 5.89
27 | CO[C@@H]1CC[C@@]23c4cc5c(cc4CN(C[C@H]2O)[C@H]3C1)OCO5 | 5.00
28 | CO[C@H]1C[C@@H]2N3Cc4cc5c(cc4[C@@]2([C@H](O)C3)[C@@H](Br)[C@@H]1Br)OCO5 | 5.19
29 | CO[C@@H]1C=C[C@@]23c4cc5c(cc4C[N+]([O-])(C[C@H]2O)[C@H]3C1)OCO5 | < 4.00
30 | CO[C@@H]1C=C[C@@]23c4cc5c(cc4[C@@H](O)N(C[C@H]2O)[C@H]3C1)OCO5 [HAEMANTHIDINE] | 5.92
31 | CO[C@H]1C[C@@H]2N3Cc4cc5c(cc4[C@@]2([C@H](O)C3)[C@@H](O)[C@@H]1Br)OCO5 | 4.20
32 | CO[C@H]1C[C@@H]2N3Cc4cc5c(cc4[C@@]2([C@H](O)C3)[C@@H](Br)[C@@H]1O)OCO5 | 4.14
33 | O[C@@H]1C=C[C@]23CCN(Cc4cc5c(cc42)OCO5)[C@H]3C1 [VITTATINE] | 5.14
34 | CO[C@@H]1C=C[C@]23c4cc5c(cc4CN([C@H]2C1)[C@H]1O[C@H]13)OCO5 | 5.80
35 | CN(C=O)Cc1cc2c(cc1-c1ccc(O)cc1)OCO2 | 4.13
36 | CO[C@@H]1C=C[C@@]2(c3cc4c(cc3C=O)OCO4)C(=O)C=N[C@H]2C1 | 4.12
